Screens from PubChem.
FGF22 binding – shifts melting point of recombinant human FGF22 | activity (Tm shift, normalised), % at 9.99 µM | 340,000 tested, 1.5% active | recombinant FGF22 thermal shift, SYPRO orange fluorescence; percent of sucrose octasulfate shift, DMSO zero | AID 651658 | Q9HCT0;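 active means mean Tm shift, scaled 0 neutral to 100 positive control, at about 1.3% or above, every replicate too, limit read from the data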
Target sequence (Q9HCT0 whole entry, looked up): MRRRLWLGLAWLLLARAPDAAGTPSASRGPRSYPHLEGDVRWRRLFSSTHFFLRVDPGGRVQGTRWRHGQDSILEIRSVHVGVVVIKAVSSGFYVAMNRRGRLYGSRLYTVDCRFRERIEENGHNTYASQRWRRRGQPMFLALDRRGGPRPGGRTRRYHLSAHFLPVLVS
E-sel inducer – E-selectin induction on HUVECs; activation, % at 7.58 µM; P16581; HUVEC E-selectin immunofluorescence imaging; normalized: neutral wells 0, TNF-alpha wells 100; 260,000 tested, 0.37% active;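 active means mean E-selectin-positive cell signal at least 10% of the positive control, reached in at least 60% of replicates, without over 20% cell loss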
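Read-out: % PE-positive cells | Test system: HUVEC | Doses: One compound dose added by pin transfer | Buffer or medium: EGM-2 over gelatin coat | Signal: Immunofluorescence imaging | Benchmarks: TNF-alpha, DMSO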
ERAP1 inh – inhibitors of human ERAP1 aminopeptidase. Q9NZ08. recombinant ERAP1, Leu-AMC fluorescence, 60 min. inhibition, % at 10.7 µM. 340,000 tested, 0.15% active. AID 652197;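 active means mean replicate inhibition of at least 30%, or all replicates individually reaching that 30% level; inactive means mean below 30% and not every replicate reaching it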;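 further: 0% = neutral control wells and 100% = L-leucinethiol positive control wells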
DENV2 CPE rescue – inhibitors of DENV2 cytopathic effect; DENV2-infected cells, cytopathic effect rescue, plate reader; CPE inhibition, % at 9.99 µM; 350,000 tested, 1.7% active; AID 651640; in the data active means CPE inhibition above about 20%, passing the limit was not always enough; tested in BHK-21 cells;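 further: 0% = median of neutral control wells and 100% = median of positive control wells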
F508del corr – CFTR F508del correction in bronchial cells; CFBE cells, YFP halide quenching; stimulated with forskolin plus potentiator P3; % fluorescence drop versus neutral controls; activity (quench increase), % at 7.58 µM; 350,000 tested, 0.36% active; AID 720511;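 active means mean added fluorescence quench of at least 8% versus neutral control, with both replicates also reaching 8%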;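 further: cells transiently co-express mutant CFTR-F508del with the halide-sensitive YFP; corrector assay measuring rescue of mutant channel to the surface after 24 h compound exposure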
* = called active by the depositor; u = inconclusive; x = no result shown. This is a sample that favours compounds with a hit; in the whole collection about 3.7% have one here.

SMILES	FGF22 binding	E-sel inducer	ERAP1 inh	DENV2 CPE rescue	F508del corr
COc1ccc(C=C2CS(=O)(=O)CC(=Cc3ccc(OC)cc3)C2=O)cc1	44.4*	0.0	-4.0	1.7	-0.1
CCOC(=O)[C@@H]1[C@@H]2C=C[C@]3(O2)[C@H](C(=O)NCc2ccccc2)N(CCCCCCO)C(=O)[C@@H]13	1.0	x	3.5	0.7	10.5*
O=C(OCC1OC(n2ccc(=O)[nH]c2=O)C2OC12)c1ccccc1 (configuration not stated)	43.0*	1.4	1.4	2.5	-2.9
CN(C)C(=O)C[C@@H]1CC[C@@H]2[C@H](COc3ccc(NC(=O)C4CCCCC4)cc3C(=O)N2C)O1	-0.1	-0.1	x	27.9*	0.0
Cc1noc(C)c1S(=O)(=O)Nc1ccc2c(c1)C(=O)N([C@H](C)CO)C[C@H](C)[C@H](CN(C)C(=O)CCC(F)(F)F)OCCCC[C@@H](C)O2	-0.3	0.1	-1.9	71.9*	-1.1
COc1cc(OC)cc(-c2oc(=O)c3cc(OC)c(OC)cc3c2C#CCCO)c1	0.1	0.6	1.5	29.9*	1.4
O=C(Cc1ccccn1)NCC[C@@H]1CC[C@H](NC(=O)Nc2ccc(C(F)(F)F)cc2)[C@H](CO)O1	-0.1	0.1	-2.6	-4.3	12.0*
COc1ccc(CN(C)C[C@@H]2OCCCC[C@@H](C)Oc3ccc(NC(=O)Nc4ccccc4)cc3C(=O)N([C@@H](C)CO)C[C@H]2C)cc1	-0.1	-0.4	x	u	1.4
O=C(Cc1ccc(Cl)cc1)OCC(=O)c1ccc[nH]1	-0.2	-0.7	2.5	-4.3	23.4*
CC(C)c1ccc(NC(=O)CCCN2C(=O)NC(C)(C)C2=O)cc1	0.1	0.2	0.0	-3.0	-4.1
O=C(Nc1ccc(Cl)cc1)N[C@H]1CC[C@@H](CCNC(=O)c2cc(Cl)cc(Cl)c2)O[C@H]1CO	x	-0.2	-5.3	2.7	0.0
CC(C)OC(=O)CC(=O)CSc1nc2c(c(-c3cccs3)c1C#N)CCC2	43.9*	x	4.3	x	-1.6
CCCNC(=O)[C@H]1[C@H](CO)[C@H]2Cn3c(ccc(-c4ccccc4F)c3=O)[C@H]2N1C(=O)CC	0.0	-1.4	0.2	10.5	-0.6
C=CC#CC1(O)CC(C)[N+](C)(C)CC1C (configuration not stated)	0.1	x	105.9*	x	1.6
COc1ccc(CN(C)C[C@@H]2OCCCC[C@H](C)Oc3ccc(NS(=O)(=O)c4ccc(Cl)cc4)cc3C(=O)N([C@@H](C)CO)C[C@H]2C)cc1	0.0	x	-5.0	31.0*	3.6
COC(=O)C1=C(C)N(Cc2ccccc2)C(=NCC(C)C)N[C@H]1c1cccc(F)c1	0.0	-0.1	5.4	25.1*	0.1
CCc1cc(Cn2nc(-c3ccccc3C)cc2C(=O)O)on1	0.0	-0.8	-18.4	24.7*	0.7
COCCCn1cc(C(=O)c2cc(OC)ccc2OCC(=O)N2CCCCC2C)cc(C#N)c1=O (configuration not stated)	0.0	x	-0.1	-3.2	1.3
O=C(C[C@H]1C[C@@H]2c3cc(NC(=O)C4CCOCC4)ccc3O[C@@H]2[C@@H](CO)O1)NC1CCCC1	-0.3	0.0	-1.2	-1.4	0.1
CO[C@H]1CN(C)C(=O)c2ccc(NC(=O)c3nc4ccccc4s3)cc2OC[C@H](C)N(Cc2cncnc2)C[C@@H]1C	0.0	0.1	0.5	-1.9	0.0
COC(=O)CSc1[nH]c2ccc(F)cc2c1[N+](=O)[O-]	-0.1	x	8.6	-6.1	2.1
C[C@H]1CN([C@@H](C)CO)C(=O)c2cc(-c3ccccc3)cnc2O[C@@H]1CN(C)C(=O)Cc1ccccn1	0.0	-0.1	-3.7	-6.8	-0.2
CCNC(=O)C[C@@H]1CC[C@H]2[C@@H](COc3ccc(NC(=O)Nc4ccc(F)cc4)cc3C(=O)N2C)O1	0.4	84.2*	0.1	13.7	-2.7
CCCNC(=O)N[C@H]1C=C[C@H](CC(=O)NC2CCC2)O[C@H]1CO	-0.1	-0.1	4.7	26.2*	1.0
COCC(C)n1c(C)cc(C(=O)COC(=O)/C=C/c2cccc(F)c2)c1C (configuration not stated)	43.4*	x	4.8	-5.3	-3.3
